Experimental data reported in ChEMBL document CHEMBL1154362, “Lead optimization and structure-based design of potent and bioavailable deoxycytidine kinase inhibitors” (Bioorg Med Chem Lett, 2009).
The source made the active and inactive calls. The calls are words filed in the database; no cut-off is given here.

Key:
Deoxycytidine kinase [1] = molecular target: T1, Deoxycytidine kinase (Homo sapiens, UniProt P27707); assay: Inhibition of human deoxycytidine kinase by lysate filter binding assay
Target sequence in this assay (P27707 whole entry): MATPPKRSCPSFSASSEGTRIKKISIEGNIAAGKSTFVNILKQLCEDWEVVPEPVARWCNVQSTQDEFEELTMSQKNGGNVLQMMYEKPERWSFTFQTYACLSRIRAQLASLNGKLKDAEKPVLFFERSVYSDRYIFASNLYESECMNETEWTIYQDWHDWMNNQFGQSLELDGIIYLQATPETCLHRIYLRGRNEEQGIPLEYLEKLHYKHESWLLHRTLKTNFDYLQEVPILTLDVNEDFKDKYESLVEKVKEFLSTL

[2] = AUC ((0 to infinity)) in mouse at 10 mg/kg, po; type: ADME, organism-based; design: time infinity, dose 10 mg/kg, route oral; details: plasma
In short: (§1)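 Mouse PK: single doses of 10 mpk po and 1 mpk iv, with blood sampled to measure compound levels. Clearance and volume came from the iv dose. AUC to infinity, Cmax and other parameters came from the po dosing data.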

[3] = Half life in mouse at 10 mg/kg, po; type: ADME, organism-based; design: dose 10 mg/kg, route oral; details: in vivo; in short: as §1
[4] = Bioavailability in mouse at 10 mg/kg, po; type: ADME, organism-based; details: in vivo; in short: as §1
[5] = Terminal volume of distribution in mouse at 1 mg/kg, iv; type: ADME, organism-based; design: dose 1 mg/kg, route intravenous; details: in vivo, read-out: Vz; in short: as §1
[6] = Clearance in mouse at 1 mg/kg, iv; type: ADME, organism-based; design: dose 1 mg/kg, route intravenous; details: in vivo; in short: as §1
[7] = Tmax in mouse at 10 mg/kg, po; type: ADME, organism-based; design: dose 10 mg/kg, route oral; details: in vivo; in short: as §1
[8] = Cmax in mouse at 10 mg/kg, po; type: ADME, organism-based; design: dose 10 mg/kg, route oral; details: in vivo; in short: as §1
[9] = Stability in mouse liver microsomes; type: ADME, Microsome
Deoxycytidine kinase [10] = molecular target: T1, Deoxycytidine kinase; assay: Inhibition of deoxycytidine kinase in anti CD3 and anti CD28 -stimulated human T cells assessed as reduction in [3H]deoxycitidine incorporation; type: cell-based, T-cell
Target sequence in this assay (P27707 whole entry): as above

Liver microsomes = assay: Stability in human liver microsomes; type: ADME, Microsome
Deoxycytidine kinase [11] = molecular target: Deoxycytidine kinase (Mus musculus, UniProt P43346); assay: Inhibition of deoxycytidine kinase in anti CD3 and anti CD28 -stimulated mouse T cells assessed as reduction in [3H]deoxycitidine incorporation; type: cell-based, T-cell
Mus musculus [12] = assay: Inhibition of deoxycytidine kinase in anti CD3 -stimulated mouse assessed as reduction in [3H]deoxycytidine incorporation at 100 mg/kg, po treated 1 day before, day 0 and day 1 after anti CD3 challenge measured on day 2; type: functional, organism-based; design: dose 100 mg/kg
In short: (§2)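 In vivo mouse dCK inhibition. Compound was given by oral gavage on day -1, day 0 and day 1. Anti-CD3 (0.5 µg/g body wt) was given ip on day 0, after the second dose. […] (100 µCi/animal) was given ip on day 1. Spleens were harvested on day 2 and dissociated into single-cell suspensions normalized to 30 mg/ml by spleen weight. Aliquots were filtered onto glass fibre and counted by liquid scintillation. n = 6-8 mice per group; controls were vehicle and no anti-CD3.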

Deoxycytidine kinase [13] = molecular target: T1, Deoxycytidine kinase; assay: Inhibition of deoxycytidine kinase in anti CD3 and anti CD28 -stimulated human T cells assessed as reduction in deoxythymidine incorporation; type: cell-based; details: T-cell
Target sequence in this assay (P27707 whole entry, looked up): as the sequence (P27707 whole entry) above

Mus musculus [14] = assay: Inhibition of deoxycytidine kinase in anti CD3 -stimulated po dosed mouse assessed as reduction in [3H]deoxycytidine incorporation treated 1 day before, day 0 and day 1 after anti CD3 challenge measured on day 2; type: functional, organism-based; in short: as §2
[15] = molecular target: Deoxycytidine kinase (Mus musculus) (UniProt P43346); assay: Inhibition of deoxycytidine kinase in anti CD3 and anti CD28 -stimulated mouse T cells assessed as reduction in deoxythymidine incorporation; type: cell-based; details: T-cell
Deoxycytidine kinase (Mus musculus), sequence (P43346 whole entry, looked up): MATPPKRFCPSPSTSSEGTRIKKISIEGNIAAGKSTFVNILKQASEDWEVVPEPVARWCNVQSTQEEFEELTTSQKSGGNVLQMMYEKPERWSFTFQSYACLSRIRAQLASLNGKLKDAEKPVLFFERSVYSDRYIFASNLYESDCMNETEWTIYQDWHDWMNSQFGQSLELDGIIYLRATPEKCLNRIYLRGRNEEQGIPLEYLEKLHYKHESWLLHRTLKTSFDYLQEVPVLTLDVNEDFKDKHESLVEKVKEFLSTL

Deoxycytidine kinase (Mus musculus, UniProt P43346), sequence (P43346 whole entry): as the sequence (P43346 whole entry, looked up) above

IC50 (Deoxycytidine kinase [1]) [nM]	AUC(0-inf) [2] [µM·h]	half-life [3] [min]	Vd [5] [L/kg]	clearance [6] [mL/min/kg]	Tmax [7] [min]	Cmax [8] [µM]	SMILES	further results
63	–	–	–	–	–	–	CS(=O)(=O)c1ccc(-c2cccc(S(=O)(=O)N[C@H]3CC[C@H](n4cc(F)c(N)nc4=O)C3)c2)cc1	–
49	–	–	–	–	–	–	N#Cc1ccc(-c2cccc(S(=O)(=O)N[C@H]3CC[C@H](n4cc(F)c(N)nc4=O)C3)c2)cc1	–
2700	–	–	–	–	–	–	Nc1nc(=O)n([C@H]2CC[C@H](NS(=O)(=O)c3ccc(Br)cc3)C2)cc1F	–
260	–	–	–	–	–	–	Nc1nc(=O)n([C@H]2CC[C@H](NC(=O)c3cccc(-c4ccccc4)c3)C2)cc1F	–
42	15.8	48	0.2	3	18	16.2	Nc1nc(=O)n([C@H]2CC[C@H](NC(=O)c3cccc(-c4ccc(Cl)cc4)c3)C2)cc1F	bioavailability [4]: 12%
21	–	–	–	–	–	–	Nc1nc(=O)n([C@H]2CC[C@H](NS(=O)(=O)c3cccc(-c4ccc(Cl)cc4Cl)c3)C2)cc1F	–
1.7	22	90	0.8	7	36	7.4	Nc1nc(=O)n([C@H]2CC[C@H](NC(=O)c3cc(-c4cc5ccccc5s4)ccn3)C2)cc1F	Stability [9]: Stable; EC50 (Deoxycytidine kinase [10]): 90 nM; Stability (Liver microsomes): Stable; bioavailability [4]: 42%; EC50 (Deoxycytidine kinase [11]): 17 nM; Activity (Mus musculus [12]): Active; Activity (Deoxycytidine kinase [13]): inactive; Activity (Mus musculus [14]): Dose-dependent effect; Activity [15]: inactive
23	–	–	–	–	–	–	Nc1nc(=O)n([C@H]2CC[C@H](NC(=O)c3cccc(-c4cccc(Cl)c4)c3)C2)cc1F	–
21	2.3	96	3	23	18	1.5	Cc1cc(Cl)ccc1-c1cccc(S(=O)(=O)N[C@H]2CC[C@H](n3cc(F)c(N)nc3=O)C2)c1	bioavailability [4]: 15%
3600	–	–	–	–	–	–	Nc1nc(=O)n([C@H]2CC[C@H](NS(=O)(=O)c3ccccc3)C2)cc1F	–
64	0.6	72	4.4	63	48	0.3	COc1ccc(-c2cccc(S(=O)(=O)N[C@H]3CC[C@H](n4cc(F)c(N)nc4=O)C3)c2)cc1	bioavailability [4]: 9%
79	–	–	–	–	–	–	Nc1nc(=O)n([C@H]2CC[C@H](NS(=O)(=O)c3cccc(-c4cccc(Cl)c4)c3)C2)cc1F	–
120	–	–	–	–	–	–	Nc1nc(=O)n([C@H]2CC[C@H](NS(=O)(=O)c3cccc(-c4ccccc4)c3)C2)cc1F	–
15300	–	–	–	–	–	–	Nc1nc(=O)n([C@H]2CC[C@H](NS(=O)(=O)c3cccc(-c4ccc(C(=O)O)cc4)c3)C2)cc1F	–
350	–	–	–	–	–	–	Nc1nc(=O)n([C@H]2CC[C@H](NS(=O)(=O)c3ccc(-c4ccccc4)cc3)C2)cc1F	–
51	5.2	126	16	140	120	1	Nc1nc(=O)n([C@H]2CC[C@H](NS(=O)(=O)c3cccc(-c4ccc(Cl)cc4)c3)C2)cc1F	–
45	–	–	–	–	–	–	Nc1nc(=O)n([C@H]2CC[C@H](NS(=O)(=O)c3cccc(-c4ccccc4Cl)c3)C2)cc1F	–
110	–	–	–	–	–	–	Cc1ccc(-c2cccc(S(=O)(=O)N[C@H]3CC[C@H](n4cc(F)c(N)nc4=O)C3)c2)cc1	–
89	–	–	–	–	–	–	NC(=O)c1ccc(-c2cccc(S(=O)(=O)N[C@H]3CC[C@H](n4cc(F)c(N)nc4=O)C3)c2)cc1	–
3200	–	–	–	–	–	–	Nc1nc(=O)n([C@H]2CC[C@H](NS(=O)(=O)c3ccc([N+](=O)[O-])cc3)C2)cc1F	–
30	3.8	96	1.3	18	18	3.4	COc1ccc(-c2cccc(C(=O)N[C@H]3CC[C@H](n4cc(F)c(N)nc4=O)C3)c2)cc1	bioavailability [4]: 17%
1900	–	–	–	–	–	–	Nc1nc(=O)n([C@H]2CC[C@H](NS(=O)(=O)c3cccc(Br)c3)C2)cc1F	–
21	10.8	78	1.6	20	18	10.1	Cc1cc(Cl)ccc1-c1cccc(C(=O)N[C@H]2CC[C@H](n3cc(F)c(N)nc3=O)C2)c1	bioavailability [4]: 58%
